Results on 1 molecule are retold here after ChEMBL document CHEMBL5661969, “Preclinical evaluation of a potent novel DNA-dependent protein kinase inhibitor NU7441” (Cancer Res, 2006).

A short description of data set [1]: Elimination half life in BALB/c mouse at 10 mg/kg, ip by HPLC analysis. Format: ADME, organism-based. As to conditions: in vivo, read-out: beta t1/2. The essentials:
(§1)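 Female BALB/c mice dosed 5 mg/kg i.v. in 10% DMSO/10% cyclodextrin in saline, or 10 mg/kg i.p. or orally at 1 mg/mL in 40% PEG400/saline. Plasma taken at 5, 10, 15, 30, 60, 90, 120, 180, 240 and 360 min, three mice per time. Acetonitrile precipitation, C18 HPLC with UV detection at 329 nm against a plasma standard curve. Parameters derived from mean concentrations.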

The nature of data set [2]: Ratio of drug level in brain to plasma of human SW620 cell xenografted athymic nude CD1 mouse at 10 mg/kg, ip measured after 15 mins by HPLC analysis. Format: ADME, organism-based. As to conditions: brain and plasma, read-out: BPR. The essentials: (§2)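 Female CD-1 nu/nu mice bearing s.c. flank SW620 tumours (1×10^7 cells, ~650 mm³ at 10–14 days) given 10 mg/kg i.p. Tissues snap frozen, homogenised 1:3 in PBS. Acetonitrile precipitation, C18 HPLC with acetate pH 5/acetonitrile 75:25 mobile phase, UV 329 nm; tissue levels by method of addition. Tissue/plasma ratio, mean of three mice per time.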
(In general: A xenograft is tissue or cells of one species grown in another, often human tumour cells in immunodeficient mice.)

Data set [3] is described as follows: Ratio of drug level in liver to plasma of human SW620 cell xenografted athymic nude CD1 mouse at 10 mg/kg, ip measured after 60 mins by HPLC analysis. Format: ADME, organism-based. The essentials:
as §2

Data set [4] in a line: Ratio of drug level in liver to plasma of human SW620 cell xenografted athymic nude CD1 mouse at 10 mg/kg, ip measured after 90 mins by HPLC analysis. Type of data set: ADME, organism-based. The essentials:
as §2

Data set [5] can be described thus: Oral bioavailability in BALB/c mouse at 10 mg/kg by HPLC analysis. Type of data set: ADME, organism-based. Conditions: in vivo. The essentials: as §1
A short description of data set [6]: Growth inhibition of human LoVo cells at 1 umol/L measured after 5 days by crystal violet staining based assay relative to control. Conditions: dose 1 µmol/L, time 5 day, read-out: GI. Format: toxicity, cell-based. An outline of the steps: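 LoVo and SW620 cells in 96-well plates under 5-day continuous exposure to agent, and growth measured relative to control.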

Data set [7] in a line: Cytotoxicity against Chinese hamster DNA-PK deficient V3 cells assessed as cell survival at 0.5 umol/L measured after 16 hrs by crystal violet staining based assay relative to control. Conditions: dose 0.5 µmol/L, read-out: Activity. Format: toxicity, Cricetulus griseus. An outline of the steps:
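Exponentially growing cells exposed 16 h to agent (0.5 or 1.0 μmol/L), with or without etoposide or doxorubicin, at 0.5% DMSO final; controls get DMSO alone. Cells are then trypsinized, reseeded at 100–100,000 per dish in drug-free medium and grown 10–14 days. Colonies stained with crystal violet and counted automatically.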

A short description of data set [8]: Tmax in BALB/c mouse at 10 mg/kg, ip by HPLC analysis. Type of data set: ADME, organism-based. Conditions: in vivo. An outline of the steps:
as §1

Data set [9] can be described thus: Ratio of drug level in tumor to plasma of human SW620 cell xenografted athymic nude CD1 mouse at 10 mg/kg, ip measured after 15 mins by HPLC analysis. Format: ADME, organism-based. Conditions: tumor and plasma. The essentials: as §2
Data set [10] is described as follows: Ratio of drug level in tumor to plasma of human SW620 cell xenografted athymic nude CD1 mouse at 10 mg/kg, ip measured after 60 mins by HPLC analysis. Format: ADME, organism-based. Conditions: tumor and plasma. An outline of the steps: as §2
Data set [11] in a line: Inhibition of DNA-PK in Chinese hamster DNA-PK proficient V3-YAC cells assessed as potentiation of etoposide-induced cytotoxicity by measuring fold change in etoposide LD90 at 0.5 umol/L measured after 16 hrs by crystal violet staining based assay relative to etoposide alone. As to conditions: dose 0.5 µmol/L, condition cancer. Also noted: species or system Cricetulus griseus. The essentials: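 V3-YAC Chinese hamster ovary cells (human DNA-PKcs YAC, kept in 500 μg/mL G-418), RPMI 1640/10% FBS. Cells reseeded drug-free, colonies crystal violet stained after 10–14 days; LD90 ratio without/with inhibitor (DMR90).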

A short description of data set [12]: Elimination half life in BALB/c mouse at 10 mg/kg, po by HPLC analysis. Conditions: in vivo, read-out: beta t1/2. Type of data set: ADME, organism-based. An outline of the steps: as §1
Data set [13] is described as follows: Elimination half life in BALB/c mouse at 5 mg/kg, iv by HPLC analysis. Type of data set: ADME, organism-based. Conditions: in vivo, read-out: beta t1/2. An outline of the steps:
as §1

Data set [14] deals with SW-620. The experiment in a line: Induction of DNA damage in human SW620 cells assessed as formation of gammaH2AX phosphorylation foci per cell at 1 umol/L measured after 1 hr by DAPI staining based immunofluorescence microscopic analysis. Type of data set: toxicity. Conditions: sw-620, 1 h, 1 µM, dose 1 µmol/L. The essentials:
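SW620 cells on coverslips at 50–70% confluence, preincubated 1 h ± 1 μmol/L agent, then 1 μmol/L etoposide for 1 h, washed three times, and kept ± agent for up to 24 h. Fixation in −20 °C methanol, then anti-γH2AX Ser139 antibody with FITC secondary and DAPI mounting. Foci counted in 30 nuclei from three areas per sample, in triplicate.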

A short description of data set [15]: Tmax in BALB/c mouse at 10 mg/kg, po by HPLC analysis. Format: ADME, organism-based. As to conditions: in vivo. The essentials: as §1
A short description of data set [16]: Toxicity in human SW620 cell xenografted athymic nude CD1 mouse assessed as maximum body weight loss at 10 mg/kg, ip administered 5 times daily for 5 days relative to control. Format: organism-based, SW-620. Conditions: in vivo, 120 h, time 5 day. The essentials: (§3)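 CD-1 nude mice carry palpable s.c. SW620 xenografts (~5×5 mm, 8-10 days), five per group. Treated i.p. daily for 5 days with saline, agent in 40% PEG 400/saline, etoposide phosphate 11.35 mg/kg (equal to 10 mg/kg etoposide), or both, agent given immediately before etoposide phosphate. Read-outs are median relative tumour volume, time to 4× volume (growth delay) and body weight.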

A short description of data set [17]: In vivo inhibition of DNA-PK in human SW620 cells xenografted athymic nude CD1 mouse assessed as potentiation of etoposide phosphate-induced antitumor activity by measuring tumor growth delay at 10 mg/kg, ip administered 5 times daily for 5 days (reference value: 2.7 day). As to conditions: time 5 day. Format: functional, SW-620. An outline of the steps:
as §3

Data set [18] deals with LoVo. The data set can be described thus: Cell cycle arrest in human LoVo cells assessed as reduction in S-phase cell population at 1 umol/L measured after 1 hr by propidium iodide staining based flow cytometry relative to control. Type of data set: toxicity. Also noted: scale not given: the % may be the effect or the level left. As to conditions: 1 µM, dose 1 µmol/L. An outline of the steps:
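Asynchronous SW620 or LoVo cells, seeded 24 h earlier, given control or 1 μmol/L agent medium for 1 h before ionizing radiation, etoposide or doxorubicin, then incubated a further 16 h. Cells fixed in 70% ethanol, stained with propidium iodide (400 μg/mL) plus RNase (1 mg/mL), and analysed by 488 nm flow cytometry.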
A general note: A flow cytometer gives signals particle by particle.

Data set [19] can be described thus: Tmax in BALB/c mouse at 5 mg/kg, iv by HPLC analysis. Format: ADME, organism-based. As to conditions: in vivo. An outline of the steps: as §1
Data set [20] is described as follows: Ratio of drug level in spleen to plasma of human SW620 cell xenografted athymic nude CD1 mouse at 10 mg/kg, ip measured after 15 mins by HPLC analysis. Type of data set: ADME, organism-based. The essentials: as §2
Data set [21] deals with DNA-dependent protein kinase catalytic subunit (Homo sapiens, UniProt P78527). Conditions: SW620, dose 1.0 µmol/L, time 17.0 hrs.
Data set [22] can be described thus: Drug level in tumor of human SW620 cell xenografted athymic nude CD1 mouse at 10 mg/kg, ip measured after 4 hrs by HPLC analysis. Type of data set: ADME, organism-based, Neoplasm, SW-620. As to conditions: read-out: Drug uptake. An outline of the steps: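 CD1 nu/nu female mice carry s.c. SW620 flank tumours (1×10^7 cells), used at ~650 mm³. Single 10 mg/kg i.p. dose, tumour excised and snap frozen at time points up to 240 min, then homogenized 1:3 in PBS. HPLC-UV at 329 nm; tissue levels by the method of addition. Three mice per time point.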

Chain of DNA-dependent protein kinase catalytic subunit (P78527 whole entry): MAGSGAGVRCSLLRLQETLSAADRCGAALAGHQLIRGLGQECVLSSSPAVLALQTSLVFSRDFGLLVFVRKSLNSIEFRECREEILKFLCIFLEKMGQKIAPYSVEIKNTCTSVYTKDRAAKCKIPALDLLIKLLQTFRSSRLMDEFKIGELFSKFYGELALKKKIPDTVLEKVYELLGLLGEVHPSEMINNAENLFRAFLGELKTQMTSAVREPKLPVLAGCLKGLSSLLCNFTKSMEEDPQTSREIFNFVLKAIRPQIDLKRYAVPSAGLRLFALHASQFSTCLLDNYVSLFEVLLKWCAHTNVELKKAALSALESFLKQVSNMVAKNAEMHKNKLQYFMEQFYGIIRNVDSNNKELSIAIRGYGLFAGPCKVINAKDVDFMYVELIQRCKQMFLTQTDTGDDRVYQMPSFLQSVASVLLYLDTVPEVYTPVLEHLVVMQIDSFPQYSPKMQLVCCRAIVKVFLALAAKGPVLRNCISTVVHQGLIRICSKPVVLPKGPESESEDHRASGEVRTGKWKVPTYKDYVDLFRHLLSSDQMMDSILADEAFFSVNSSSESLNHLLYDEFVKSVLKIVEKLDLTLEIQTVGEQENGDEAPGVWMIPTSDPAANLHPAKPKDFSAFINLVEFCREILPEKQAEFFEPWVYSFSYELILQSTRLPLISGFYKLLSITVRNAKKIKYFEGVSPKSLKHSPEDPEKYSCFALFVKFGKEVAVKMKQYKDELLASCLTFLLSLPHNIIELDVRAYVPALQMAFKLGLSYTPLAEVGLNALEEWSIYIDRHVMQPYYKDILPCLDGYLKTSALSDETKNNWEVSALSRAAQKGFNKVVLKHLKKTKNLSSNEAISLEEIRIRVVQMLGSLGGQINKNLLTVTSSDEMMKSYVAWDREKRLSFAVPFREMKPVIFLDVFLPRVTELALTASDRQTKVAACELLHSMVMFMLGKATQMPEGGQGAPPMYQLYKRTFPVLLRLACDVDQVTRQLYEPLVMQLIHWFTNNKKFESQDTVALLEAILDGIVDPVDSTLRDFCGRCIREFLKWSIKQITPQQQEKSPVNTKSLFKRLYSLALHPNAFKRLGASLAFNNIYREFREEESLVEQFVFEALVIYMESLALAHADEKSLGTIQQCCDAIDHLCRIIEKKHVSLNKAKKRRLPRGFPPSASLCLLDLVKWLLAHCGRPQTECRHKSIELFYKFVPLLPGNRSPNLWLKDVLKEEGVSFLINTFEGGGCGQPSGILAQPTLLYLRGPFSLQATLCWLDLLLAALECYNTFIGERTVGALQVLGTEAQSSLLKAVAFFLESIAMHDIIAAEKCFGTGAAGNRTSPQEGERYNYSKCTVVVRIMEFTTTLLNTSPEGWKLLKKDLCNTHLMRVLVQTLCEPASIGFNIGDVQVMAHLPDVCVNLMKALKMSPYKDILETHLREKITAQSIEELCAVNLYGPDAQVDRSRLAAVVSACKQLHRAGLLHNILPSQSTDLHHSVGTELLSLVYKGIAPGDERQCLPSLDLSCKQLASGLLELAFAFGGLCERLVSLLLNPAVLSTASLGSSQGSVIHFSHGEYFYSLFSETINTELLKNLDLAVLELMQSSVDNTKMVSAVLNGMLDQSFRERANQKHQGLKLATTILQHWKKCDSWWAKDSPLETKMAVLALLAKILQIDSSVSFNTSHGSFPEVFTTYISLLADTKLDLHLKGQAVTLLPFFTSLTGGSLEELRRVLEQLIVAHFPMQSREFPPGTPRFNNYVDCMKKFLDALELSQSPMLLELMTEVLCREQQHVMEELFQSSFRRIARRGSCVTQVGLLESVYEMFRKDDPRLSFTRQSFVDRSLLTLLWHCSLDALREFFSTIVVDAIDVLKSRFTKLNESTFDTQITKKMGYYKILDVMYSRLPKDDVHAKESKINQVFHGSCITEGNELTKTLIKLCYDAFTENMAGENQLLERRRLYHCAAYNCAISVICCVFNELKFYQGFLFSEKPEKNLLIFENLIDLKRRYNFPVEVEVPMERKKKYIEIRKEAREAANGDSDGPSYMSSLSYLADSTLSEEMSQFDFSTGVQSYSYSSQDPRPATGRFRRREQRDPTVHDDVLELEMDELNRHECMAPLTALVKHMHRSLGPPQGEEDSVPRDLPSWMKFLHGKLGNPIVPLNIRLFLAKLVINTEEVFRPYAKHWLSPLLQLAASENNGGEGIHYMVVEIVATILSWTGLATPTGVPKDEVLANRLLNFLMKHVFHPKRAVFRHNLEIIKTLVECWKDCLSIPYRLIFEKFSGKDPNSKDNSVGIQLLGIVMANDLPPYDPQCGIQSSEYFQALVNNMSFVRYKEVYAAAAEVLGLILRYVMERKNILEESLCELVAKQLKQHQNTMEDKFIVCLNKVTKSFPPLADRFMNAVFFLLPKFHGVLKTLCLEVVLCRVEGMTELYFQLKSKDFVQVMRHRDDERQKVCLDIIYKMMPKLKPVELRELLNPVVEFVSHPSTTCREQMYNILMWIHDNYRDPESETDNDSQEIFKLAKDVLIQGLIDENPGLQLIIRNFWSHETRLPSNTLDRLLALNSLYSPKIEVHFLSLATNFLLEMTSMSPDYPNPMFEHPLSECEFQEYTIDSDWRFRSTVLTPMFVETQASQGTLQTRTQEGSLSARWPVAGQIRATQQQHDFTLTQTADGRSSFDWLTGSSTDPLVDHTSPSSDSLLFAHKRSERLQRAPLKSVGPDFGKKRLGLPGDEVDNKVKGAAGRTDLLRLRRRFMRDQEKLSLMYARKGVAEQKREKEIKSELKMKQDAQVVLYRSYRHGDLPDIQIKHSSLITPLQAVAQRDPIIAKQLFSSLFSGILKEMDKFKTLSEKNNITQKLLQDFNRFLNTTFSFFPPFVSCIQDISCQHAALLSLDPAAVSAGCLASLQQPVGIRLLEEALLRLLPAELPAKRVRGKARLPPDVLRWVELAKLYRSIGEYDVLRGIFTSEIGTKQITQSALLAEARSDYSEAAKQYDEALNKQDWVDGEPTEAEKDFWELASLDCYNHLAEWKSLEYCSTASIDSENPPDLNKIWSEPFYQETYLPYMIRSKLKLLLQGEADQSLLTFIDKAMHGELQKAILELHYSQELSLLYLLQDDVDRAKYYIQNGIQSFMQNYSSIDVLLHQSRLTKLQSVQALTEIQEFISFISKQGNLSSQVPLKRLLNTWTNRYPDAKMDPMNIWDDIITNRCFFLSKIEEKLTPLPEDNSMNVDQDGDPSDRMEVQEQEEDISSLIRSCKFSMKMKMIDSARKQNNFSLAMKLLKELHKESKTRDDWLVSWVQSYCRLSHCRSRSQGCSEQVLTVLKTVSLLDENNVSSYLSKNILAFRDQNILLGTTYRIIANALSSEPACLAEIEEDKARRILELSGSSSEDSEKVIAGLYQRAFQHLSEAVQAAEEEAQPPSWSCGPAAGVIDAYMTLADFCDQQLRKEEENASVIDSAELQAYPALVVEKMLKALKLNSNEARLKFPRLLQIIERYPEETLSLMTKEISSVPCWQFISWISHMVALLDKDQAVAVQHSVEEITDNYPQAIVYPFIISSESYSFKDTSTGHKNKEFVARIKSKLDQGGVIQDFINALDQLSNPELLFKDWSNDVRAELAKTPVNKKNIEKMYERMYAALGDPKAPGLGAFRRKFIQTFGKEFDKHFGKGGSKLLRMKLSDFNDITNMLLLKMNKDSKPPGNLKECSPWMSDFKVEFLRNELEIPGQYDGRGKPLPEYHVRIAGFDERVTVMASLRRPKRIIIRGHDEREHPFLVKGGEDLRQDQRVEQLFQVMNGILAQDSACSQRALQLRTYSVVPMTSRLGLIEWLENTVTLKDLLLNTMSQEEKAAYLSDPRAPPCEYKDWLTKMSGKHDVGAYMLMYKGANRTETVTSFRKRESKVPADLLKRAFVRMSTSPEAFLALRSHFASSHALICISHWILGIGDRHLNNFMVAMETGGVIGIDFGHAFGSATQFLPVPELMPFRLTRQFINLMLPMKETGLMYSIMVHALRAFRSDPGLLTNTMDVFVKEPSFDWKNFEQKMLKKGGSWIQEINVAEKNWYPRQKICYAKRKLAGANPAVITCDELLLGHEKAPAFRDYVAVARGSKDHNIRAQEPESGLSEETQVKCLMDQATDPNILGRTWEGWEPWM

As usually defined, the bioavailability is the share of a dose that reaches the circulation, judged against a reference dose that is usually intravenous. Usually Tmax stands for the time from dosing to the highest level. Regarding `O=c1cc(N2CCOCC2)oc2c(-c3cccc4c3sc3ccccc34)cccc12`, the half-life was 53 min in data set [1], 127 min in data set [12] and 46 min in data set [13]. The Kp at 0.25 h in data set [2] was found to be 1.1; in data set [9], 0.38; in [20], 4.6. Further, the Kp at 1 h is 5.4 in data set [3] and 0.44 in data set [10]. The Kp at 1.5 h in data set [4] amounted to 19. The same molecule registered a bioavailability in [5] of 33%. Further, the inhibition at 120 h, 1 µM in [6] is 78%. In [7], the viability at 16 h, 0.5 µM stood at 94%. Moreover, the Tmax was 5 min in [8], 30 min in [15] and 5 min in [19]. For the same molecule, the “fold change (FC)” value in data set [11] came out at 2.3. For the same molecule, the Activity in data set [14] was found to be 0.13; in data set [16], 12%; in data set [18], 72%. The Time in data set [17] stood at 5.4 days. In data set [21], this molecule had an LD90 of 1.1 Gy. Besides, the concentration at 4 h in [22] came to 500 nM.
